GSIS activator: GLuc luminescence reporter in INS-1E cells, primary screen for activators of glucose-dependent secretion of insulin; hit rate 0.61% among 370,000; INS-1E GLuc reporter insulin secretion, 2-3 h; activation, % at 16.6 µM;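 active means lowest replicate activation of at least 40%, so every replicate reaches that level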;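 further: 0% = median of neutral control wells and 100% = median of IBMX positive control wells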
MLL AF4-AF9 inh: inhibitors of AF4 peptide binding to AF9, primary screen, biochemical, AlphaScreen, biotin-AF4 peptide, FLAG-AF9, single point. hit rate 0.47% among 350,000. inhibition, % at 10 µM;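 active means every replicate reaching a set inhibition limit, whatever the replicate mean, cut at about 25% in these data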;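 further: 0% = plate neutral control median and 100% = total signal loss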
Target sequence (P42568 whole entry, looked up): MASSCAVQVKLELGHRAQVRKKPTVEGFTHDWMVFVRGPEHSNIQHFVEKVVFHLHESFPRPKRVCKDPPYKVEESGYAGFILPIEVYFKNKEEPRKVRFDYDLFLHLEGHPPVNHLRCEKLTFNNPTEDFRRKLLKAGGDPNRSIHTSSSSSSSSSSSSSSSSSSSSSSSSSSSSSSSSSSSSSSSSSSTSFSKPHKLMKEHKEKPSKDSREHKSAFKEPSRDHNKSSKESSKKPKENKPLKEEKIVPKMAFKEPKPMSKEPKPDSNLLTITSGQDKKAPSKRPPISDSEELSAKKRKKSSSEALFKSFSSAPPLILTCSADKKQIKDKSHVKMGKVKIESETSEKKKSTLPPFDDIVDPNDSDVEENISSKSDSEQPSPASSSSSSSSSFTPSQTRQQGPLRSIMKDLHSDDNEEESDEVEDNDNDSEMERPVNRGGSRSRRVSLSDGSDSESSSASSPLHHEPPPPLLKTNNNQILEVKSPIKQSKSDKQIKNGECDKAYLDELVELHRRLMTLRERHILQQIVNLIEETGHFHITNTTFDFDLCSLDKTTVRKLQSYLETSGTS
S100A4 inh HTS: inhibitors of S100A4-myosin IIA peptide binding, primary screen, biochemical, fluorescence polarization, TAMRA-MyoIIA peptide; Protein S100-A4 (Homo sapiens), P26447; hit rate 0.14% among 360,000; inhibition, % at 10.7 µM;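 active means mean inhibition of at least 70% across replicates, with every replicate also reaching that level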
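Test system – S100A4 monomer (human) · Compound – single-point compound testing · Schedule – 5 min incubation before reading · Probe or stimulus – TAMRA-labelled myosin IIA heavy-chain peptide probe, 5 nM · Benchmarks – neutral control DMSO, positive control TFP · Medium – Calcium-containing HEPES buffer, pH 7.2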
RAD52 inh: RAD52 DNA annealing inhibitors, primary screen, biochemical, FRET, single point, set 2; DNA repair protein RAD52 homolog (Homo sapiens), P43351; recombinant RAD52 DNA annealing, FRET fluorescence; inhibition, % at 18.7 µM; hit rate 0.46% among 360,000; AID 651710, 2012;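 active means every replicate showing at least 50% inhibition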
ERAP1 HTS inh: human ERAP1 aminopeptidase inhibitors, primary screen, biochemical, single point, plate reader. Endoplasmic reticulum aminopeptidase 1 (Homo sapiens), Q9NZ08. recombinant ERAP1, Leu-AMC fluorescence, 60 min. inhibition, % at 10.7 µM. hit rate 0.15% among 340,000;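 active means mean replicate inhibition of at least 30%, or all replicates individually reaching that 30% level; inactive means mean below 30% and not every replicate reaching it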;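 further: 0% = neutral control wells and 100% = L-leucinethiol positive control wells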
The depositor's hits bear a star; x = not tested or not shown. In the library only some 1.5% were active in any assay of this set; here they are far more common.

SMILES	GSIS activator	MLL AF4-AF9 inh	S100A4 inh HTS	RAD52 inh	ERAP1 HTS inh
COc1cc(-c2nnc3sc(-c4ccco4)nn23)cc(OC)c1OC	3	x	-2	1	2
COCC(=O)Nc1ccc2c(c1)C(=O)N(C)C[C@H](OC)[C@H](C)CN(C(=O)C1CCCC1)[C@H](C)CO2	-9	1	-1	-3	-4
Cc1ccc(S(=O)(=O)Nc2ccc3c(c2)CC(=O)N([C@H](C)CO)C[C@H](C)[C@@H](CN(C)Cc2ccccc2)O3)cc1	-17	9	-3	1	-11
C[C@H](CO)N1C[C@H](C)[C@@H](CN(C)Cc2cccc(C(F)(F)F)c2)OCc2ccccc2-c2ccccc2C1=O	69	x	x	x	x
COc1ccccc1-n1nnnc1SCC(=O)NCC1(N2CCOCC2)CCCCC1	16	27*	-3	-17	2
CCOc1nc(CC(C)C)c2c(c1C#N)CC(C)(C)OC2	51*	-6	25	-6	-3
COc1ccccc1CCC(=O)Nc1ccc2c(c1)c(=O)n(C)n2C	-3	0	-5	-8	38*
CO[C@@H]1CN(C)C(=O)c2ccc(NC(=O)C3CCC3)cc2OC[C@@H](C)N(C(=O)NC(C)C)C[C@H]1C	-4	-2	36	1	-3
O=C(C[C@H]1C[C@H]2c3cc(NC(=O)CC4CC4)ccc3O[C@H]2[C@@H](CO)O1)NCc1ccc2c(c1)OCO2	6	-3	-10	7	1
O=C(C[C@H]1CC[C@@H]2[C@H](COC[C@@H](O)CN2C(=O)Nc2ccc(F)cc2)O1)NC1CCC1	-4	x	x	x	x
N#Cc1cccc(-c2ccc(C3[C@@H]4CN(C(=O)Nc5ccc6c(c5)OCO6)C[C@H]3N4)cc2)c1 (stereo not given in full)	-37	13	1	55*	-1
CC(C)CC#Cc1ccc([C@@H]2[C@@H](CO)N3C(=O)CN(S(C)(=O)=O)C[C@@H]23)cc1	-13	x	x	x	x
CC[C@]12C(=O)N(C)C[C@H]([C@@H]3C(=O)N(C)C(=O)[C@@H]31)N2C(=O)c1ccc(C)cc1	-4	51*	-18	-8	-3
C[C@@H]1CN([C@@H](C)CO)S(=O)(=O)c2ccc(C#CC3CC3)cc2O[C@@H]1CN(C)S(C)(=O)=O	8	3	-2	-6	5
CCN(C(=O)COC(=O)CNC(=O)c1cccs1)c1c(N)n(Cc2ccccc2)c(=O)[nH]c1=O	-4	1	-7	-11	7
O=C(CSc1ccsc1[N+](=O)[O-])NCc1ccccc1	-2	-3	104*	-17	0
COc1cccc(/C=C2\SC(=O)N(CCC(=O)NNC(=O)c3ccccc3Cl)C2=O)c1	97*	x	x	x	x
CCC(C)(C)C1CCc2c(sc(NC(=O)c3cccs3)c2C(N)=O)C1 (stereo not given)	1	x	-2	-10	-2
COc1ccc(-c2cc(C(F)(F)F)n3nc(C(=O)O)cc3n2)cc1OC	48*	x	x	x	x
CCOc1ccc(-c2noc(CCC(=O)NC)n2)cc1OCC	56*	x	x	x	x
COc1cc(/C=C/C(=O)OCC(=O)NC(=O)C2COc3ccccc3O2)ccc1OC(F)F (stereo not given)	45*	-7	-20	-11	-2
COc1ccc(Nc2cc(C)nc3ccccc23)cc1	42*	2	-8	18	2
Nc1ncnc2c1nc(Sc1ccc(Cl)cc1)n2[C@@H]1O[C@@H]2COP(=O)(O)O[C@H]2[C@H]1O	64*	0	-4	-16	-3
O=C(Cc1ccncc1)NCC[C@@H]1CC[C@@H](NC(=O)C2CCCC2)[C@@H](CO)O1	-6	-3	-13	-32	0
C/C=C/c1ccc([C@H]2[C@H](CO)N(S(=O)(=O)Cc3ccccc3)C23CN(C(=O)C2CCOCC2)C3)cc1	-8	x	x	x	x
COc1ccc(CN2CC3(C2)CN(Cc2ccc4c(c2)OCO4)[C@@H](CO)c2[nH]c4cc(OC)ccc4c23)cc1	-24	50*	x	x	x
COc1ccc(-c2nc(-c3cccnc3)no2)cc1OC	58*	x	2	-11	-1
COc1ccc(CC(=O)OCC(=O)c2ccc(OC)c(OC)c2)cc1	41*	1	-3	-3	-5

Bioassay records from PubChem BioAssay.
